Measured values collected from several papers.
Compare with care: the assays were run in different laboratories.
Target: Serine/threonine-protein kinase 38-like (STK38L, Homo sapiens, UniProt Q9Y2H1)

| Compound | read-out | technique | tested at | remaining binding [%] |
| --- | --- | --- | --- | --- |
| Nc1ncc2c(n1)-c1c([nH]c3ccc(C#CC4CC4)cc13)CCCC2 | binding | competition with immobilised ligand | 1 µM | 100 |
| COc1ccc2c(c1)O[C@@H](c1ccc(OC)c(OC)c1)C[C@H]2NC(=O)C1(c2ccc3c(c2)OC(F)(F)O3)CC1 | cell-free assay | competition with immobilised ligand | 1 µM | 100 |
| CN(CCCC(F)(F)F)c1nccc(-c2cnn3ncccc23)n1 | binding |  | 1 µM | 100 |
| Cc1cnc(Nc2ccc(C(=O)N3CCC(N4CCCC4)CC3)cc2)nc1-c1cc2ccccc2s1 | binding | competition with immobilised ligand | 1 µM | 100 |
| CNC(=O)Nc1ccc2c(c1)[C@@]1(CC2)OC(=O)N(CC(=O)N(Cc2ccc(F)cc2)[C@@H](C)C(F)(F)F)C1=O | binding | competition with immobilised ligand | 1 µM | 67 |
| C[C@@H](c1ccc(-n2cnc3c(N)ncnc32)cc1)N1CCc2nn(C)c(Cc3ccccc3)c2C1=O | binding | competition with immobilised ligand | 0.1 µM | 80 |
| C[C@H]1CCN(c2nccc(-c3cnn4ncccc34)n2)C1 | binding |  | 1 µM | 83 |
| COc1cnc(Nc2cccc(S(N)(=O)=O)c2)nc1N1CCN(c2ccccc2)C(=O)C1 | binding | competition with immobilised ligand | 1 µM | 100 |
| O=C(c1ccc(Nc2ncc(Cl)c(-c3ccc(Cl)s3)n2)cc1)N1CCC(N2CCCC2)CC1 | binding | competition with immobilised ligand | 1 µM | 84 |
| Cc1nccc(COC(=O)N2C[C@@H]3[C@@H](CNC(=O)c4ccc5[nH]nnc5c4)[C@@H]3C2)n1 | cell-free assay | competition with immobilised ligand | 1 µM | 70 |
| N[C@@H]1CCN(c2nccc(-c3cnn4ncccc34)n2)C1 | binding |  | 1 µM | 100 |
| c1cncc(-c2cccc(Nc3nccc(NC4CCCCC4)n3)c2)c1 | binding | competition with immobilised ligand | 10 µM | 100 |
| COc1ncc2cc3ccccc3nc2c1C#N | binding | competition with immobilised ligand | 5 µM | 87 |
| O=C(c1ccc(Nc2nccc(-c3cc4ccccc4s3)n2)cc1)N1CCC(N2CCCC2)CC1 | binding | competition with immobilised ligand | 1 µM | 94 |
| CC1=C(C#N)[C@@H](c2ccc3[nH]nc(C)c3c2)C(C#N)=C(c2ccc(Cl)cc2)N1 | binding | competition with immobilised ligand | 1 µM | 100 |
| CN(c1nccc(-c2cnn3ncccc23)n1)C1CC1 | binding |  | 1 µM | 100 |
| COc1cccc(CNC(=O)c2nc3scc(COCc4ccc(C(=O)O)cc4)c3c(=O)[nH]2)c1 | cell-free assay | competition with immobilised ligand | 1 µM | 87.7 |
| c1cnn2ncc(-c3ccnc(N4CCC45COC5)n3)c2c1 | binding |  | 1 µM | 78 |
| CC(C)(O)c1cncc(-c2nc3ccc(F)cc3n2C2CC2)c1 | cell-free assay | competition with immobilised ligand | 1 µM | 100 |
| O=C(NCC1CCOCC1)c1n[nH]cc1NC(=O)c1c(F)cccc1F | binding | competition with immobilised ligand | 1 µM | 87 |
| Cc1cnn2ncc(-c3ccnc(N(C)C)n3)c2c1 | binding |  | 1 µM | 100 |
| C=CC(=O)N1CCC(C(=O)NCC(=O)N2CCN(c3nc(-c4cnc(N)nc4C(F)F)nc(N4CCOCC4)n3)CC2)CC1 | binding | competition with immobilised ligand | 1 µM | 97 |
